Source: ChEMBL document CHEMBL4138185, “Investigation of the Physical and Bioactive Properties of Bromo- and Iodo-Containing Sponge-Derived Compounds Possessing an Oxyphenylethanamine Core” (J Nat Prod, 2017)
Activity calls are given as the source filed them. The rule behind the calls is not given here.

Experiments:
[1] = system: Yersinia pseudotuberculosis; test: Growth inhibition of wild-type Yersinia pseudotuberculosis at 60 uM measured at 1 hr interval for 15 hrs; format: organism-based; settings: in vivo
Summary of the method: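 Wild-type Y. pseudotuberculosis grown at room temperature in 2×YT with test agent at 60 μM, kanamycin at 50 μg/mL, or DMSO. Absorbance at 600 nm read every hour over 15 h as the growth measure.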

[2] = system: Pseudomonas aeruginosa PA103; test: Inhibition of Pseudomonas aeruginosa PA103 T3SS-mediated ExoU secretion at 60 uM after 3 hrs under low calcium medium by SDS-PAGE analysis relative to control
[3] = system: Yersinia pseudotuberculosis; test: Inhibition of wild-type Yersinia pseudotuberculosis T3SS-mediated YopE secretion at 30 uM after 2 hrs under low calcium medium by SDS-PAGE analysis relative to control
[4] = system: Yersinia pseudotuberculosis; test: Toxicity against wild-type Yersinia pseudotuberculosis at 60 uM measured after 15 hrs by MTT assay; format: organism-based; settings: in vivo
Summary of the method: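 Wild-type Y. pseudotuberculosis grown at room temperature in 2×YT with test agent at 60 μM, kanamycin at 50 μg/mL, or DMSO. MTT added after 15 h; absorbance at 570 nm used as the metabolic activity read-out.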

[5] = system: Yersinia pseudotuberculosis; test: Inhibition of wild-type Yersinia pseudotuberculosis T3SS-mediated YopE secretion at 60 uM after 2 hrs under low calcium medium by SDS-PAGE analysis relative to control
[6] = system: Yersinia pseudotuberculosis; test: Inhibition of wild-type Yersinia pseudotuberculosis T3SS-mediated YopE secretion at 120 uM after 2 hrs under low calcium medium by SDS-PAGE analysis relative to control
[7] = system: Yersinia pseudotuberculosis; test: Inhibition of wild-type Yersinia pseudotuberculosis T3SS-mediated YopE secretion at 71 uM after 2 hrs under low calcium medium by SDS-PAGE analysis relative to control

SMILES	growth inhibition (GI) [1]	inhibition [2]	inhibition [3] [%]	Activity [4]	inhibition [5] [%]	inhibition [6] [%]	inhibition [7] [%]
COc1c(Br)cc(CC(O)C(=O)NCCc2ccc(O)c(Br)c2)cc1Br (centres undefined)	Non-Toxic	inactive	> 50	Non-Toxic	–	–	–
CCC(=O)N(C)CCc1cc(Br)c(OCCCNC(=O)Cc2ccc(O)cc2)c(I)c1	Non-Toxic	inactive	> 50	Non-Toxic	–	–	–
CCC(=O)N(C)CCc1ccc(OCCCNC(=O)Cc2ccc(O)cc2)c(Br)c1	Non-Toxic	inactive	–	Non-Toxic	> 50	–	–
CCC(=O)N(C)CCc1cc(Br)c(OCCCNC(=O)Cc2ccc(O)cc2)c(Br)c1	Non-Toxic	inactive	–	Non-Toxic	–	> 50	–
CCC(=O)N(C)CCc1ccc(OCCCN(C)C(=O)Cc2ccc(O)cc2)c(Br)c1	Non-Toxic	inactive	> 50	Non-Toxic	–	–	–
CCC(=O)N(C)CCc1ccc(OCCCNC(=O)Cc2ccc(O)cc2)c(I)c1	Non-Toxic	inactive	–	Non-Toxic	–	> 50	–
COc1c(Br)cc(CC(O)C(=O)NCCc2ccc(O)c(I)c2)cc1Br (centres undefined)	Non-Toxic	inactive	–	Non-Toxic	> 50	–	–
C/C=C(\C)[C@H](O)[C@H](C)/C=C(C)/C=C/C/C(C)=C/Cc1nc(OC)c(OC)c(O)c1C	–	–	–	–	–	–	> 50
